In ChEMBL document CHEMBL3232760 (Bioorg Med Chem, 2014):
Calls of active or inactive are those of the source. No cut-off for these calls is given here.

Tests used:
Assay type in all cases: cell-based
[1] = molecular target: T1, Steryl-sulfatase (Homo sapiens) (UniProt P08842); assay: Inhibition of steroid sulfatase in human MCF7 cells assessed as conversion of [3H]E1S to [3H]E1 and [3H]E2 at 0.1 uM after 5 hrs by liquid scintillation counting
T1 sequence (whole entry): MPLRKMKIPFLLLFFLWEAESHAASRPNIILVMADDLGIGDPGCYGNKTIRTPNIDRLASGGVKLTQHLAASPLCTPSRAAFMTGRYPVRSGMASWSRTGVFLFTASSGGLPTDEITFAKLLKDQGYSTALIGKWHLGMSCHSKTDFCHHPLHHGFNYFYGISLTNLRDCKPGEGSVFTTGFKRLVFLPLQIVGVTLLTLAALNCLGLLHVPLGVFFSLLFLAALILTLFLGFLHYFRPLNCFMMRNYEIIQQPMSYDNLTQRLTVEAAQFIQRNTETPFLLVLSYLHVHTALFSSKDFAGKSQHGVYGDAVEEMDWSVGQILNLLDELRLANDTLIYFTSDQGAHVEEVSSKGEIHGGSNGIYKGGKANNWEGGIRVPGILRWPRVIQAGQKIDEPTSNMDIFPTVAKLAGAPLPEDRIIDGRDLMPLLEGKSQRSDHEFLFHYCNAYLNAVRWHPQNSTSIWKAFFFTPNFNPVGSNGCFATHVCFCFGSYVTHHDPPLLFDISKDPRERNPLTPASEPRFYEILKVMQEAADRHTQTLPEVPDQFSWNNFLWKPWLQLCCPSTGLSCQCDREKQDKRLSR
Summary of the method: (§1)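 MCF-7 homogenate (freeze–thaw five times, diluted in Tris–EDTA, centrifuged 15,000g 4 °C 15 min, supernatant adjusted to 0.2 mg/mL protein by Bradford) incubated with [3H]E1S (final 10 nM) and inhibitor at 37 °C for 5 h. Toluene extraction of [3H]E1 plus [3H]E2, liquid scintillation counting; 1 uM STX64 defined 100%; triplicate.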

[2] = molecular target: T1, Steryl-sulfatase (Homo sapiens); assay: Inhibition of steroid sulfatase in human MCF7 cells assessed as conversion of [3H]E1S to [3H]E1 and [3H]E2 at 1 uM after 5 hrs by liquid scintillation counting; summary of the method: as §1
[3] = molecular target: T2, Estrogen receptor (Homo sapiens) (UniProt P03372); assay: Agonist activity at human Gal4-fused ER-alpha expressed in HEK293 cells at 10 uM by luciferase reporter gene assay relative to 17beta-estradiol
T2 sequence (whole entry): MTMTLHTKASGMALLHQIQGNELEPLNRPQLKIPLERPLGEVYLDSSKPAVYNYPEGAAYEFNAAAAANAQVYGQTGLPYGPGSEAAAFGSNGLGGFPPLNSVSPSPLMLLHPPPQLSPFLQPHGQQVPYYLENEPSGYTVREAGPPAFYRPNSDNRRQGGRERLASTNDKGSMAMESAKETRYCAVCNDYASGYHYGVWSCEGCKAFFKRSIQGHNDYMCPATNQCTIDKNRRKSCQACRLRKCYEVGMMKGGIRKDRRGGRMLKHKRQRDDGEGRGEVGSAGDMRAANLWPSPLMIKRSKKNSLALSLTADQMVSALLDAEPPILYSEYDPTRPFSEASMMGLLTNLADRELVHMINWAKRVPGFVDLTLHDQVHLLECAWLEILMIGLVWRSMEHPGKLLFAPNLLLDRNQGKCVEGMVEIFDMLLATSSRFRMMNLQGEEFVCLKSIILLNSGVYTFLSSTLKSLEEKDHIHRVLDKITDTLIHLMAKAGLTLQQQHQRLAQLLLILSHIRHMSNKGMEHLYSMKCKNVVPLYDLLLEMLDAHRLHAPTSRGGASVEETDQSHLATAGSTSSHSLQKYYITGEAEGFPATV
Summary of the method: (§2)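 Agonist mode: HEK293 cells in phenol-red-free DMEM with 5% FBS, 37 °C, 5% CO2, calcium phosphate cotransfected with GAL4-responsive MH100(UAS)x4-tk-LUC reporter, ER receptor fragment plasmid and beta-galactosidase plasmid. Compound added 8 h post-transfection, cells harvested 16–20 h later. Luciferase normalized to beta-galactosidase, triplicate means.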

[4] = molecular target: T2, Estrogen receptor (Homo sapiens); assay: Antagonist activity at human Gal4-fused ER-alpha expressed in HEK293 cells assessed as inhibition of 17beta-estradiol-induced effect at 3 uM by luciferase reporter gene assay
Summary of the method: (§3)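 Antagonist mode in transfected HEK293 GAL4-ER luciferase system, with cells co-treated with 0.3 nM 17beta-estradiol. Compound added 8 h post-transfection, 16–20 h treatment, luciferase normalized to beta-galactosidase, triplicate means.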

[5] = molecular target: T3, Estrogen receptor beta (Homo sapiens, UniProt Q92731); assay: Agonist activity at human Gal4-fused ER-beta expressed in HEK293 cells at 10 uM by luciferase reporter gene assay relative to 17beta-estradiol; summary of the method: as §2
T3 sequence (Q92731 whole entry, the tested form may be a part): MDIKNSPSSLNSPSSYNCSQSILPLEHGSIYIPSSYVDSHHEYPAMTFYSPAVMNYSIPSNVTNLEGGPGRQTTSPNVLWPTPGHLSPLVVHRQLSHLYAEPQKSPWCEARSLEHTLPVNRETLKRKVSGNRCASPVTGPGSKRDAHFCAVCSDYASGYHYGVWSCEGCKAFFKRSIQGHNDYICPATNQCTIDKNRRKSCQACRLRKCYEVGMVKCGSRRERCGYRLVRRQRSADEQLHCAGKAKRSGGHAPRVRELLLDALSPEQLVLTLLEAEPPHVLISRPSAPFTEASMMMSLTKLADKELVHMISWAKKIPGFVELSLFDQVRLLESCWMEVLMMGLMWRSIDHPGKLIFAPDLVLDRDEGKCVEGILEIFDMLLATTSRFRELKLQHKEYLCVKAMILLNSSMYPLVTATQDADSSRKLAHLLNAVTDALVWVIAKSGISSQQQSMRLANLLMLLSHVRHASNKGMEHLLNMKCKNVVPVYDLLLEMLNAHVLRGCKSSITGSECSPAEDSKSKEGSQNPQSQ

[6] = molecular target: T3, Estrogen receptor beta; assay: Antagonist activity at human Gal4-fused ER-beta expressed in HEK293 cells assessed as inhibition of 17beta-estradiol-induced effect at 3 uM by luciferase reporter gene assay; summary of the method: as §3
[7] = molecular target: T4, Steryl-sulfatase (Homo sapiens, UniProt P08842); assay: Inhibition of steroid sulfatase in human MCF7 cells assessed as conversion of [3H]E1S to [3H]E1 and [3H]E2 after 5 hrs by liquid scintillation counting; summary of the method: as §1
T4 sequence (P08842 whole entry): T1 sequence (whole entry)

[8] = molecular target: T5, Estrogen receptor (Homo sapiens, UniProt P03372); assay: Agonist activity at human Gal4-fused ER-alpha expressed in HEK293 cells by luciferase reporter gene assay
T5 sequence (P03372 whole entry): T2 sequence (whole entry)
Summary of the method: (§4)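 GAL4-ER fusion reporter in HEK293 (phenol-red-free DMEM, 5% FBS), calcium phosphate transfection with MH100(UAS)x4-tk-LUC and beta-galactosidase control; compounds given 8 h after transfection, harvest at 16–20 h. Luciferase/beta-galactosidase ratio, triplicate means; agonism expressed as EC50 (nM).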

[9] = molecular target: T3, Estrogen receptor beta; assay: Agonist activity at human Gal4-fused ER-beta expressed in HEK293 cells by luciferase reporter gene assay; summary of the method: as §4
[10] = molecular target: T3, Estrogen receptor beta; assay: Antagonist activity at human Gal4-fused ER-beta expressed in HEK293 cells assessed as inhibition of 17beta-estradiol-induced effect by luciferase reporter gene assay
Summary of the method: (§5)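 With 0.3 nM 17beta-estradiol present, HEK293 cells calcium phosphate cotransfected with GAL4-responsive luciferase reporter, ER plasmid and beta-galactosidase were treated 8 h post-transfection for 16–20 h. Normalized luciferase, triplicate means; antagonism expressed as IC50 (nM).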

[11] = molecular target: T5, Estrogen receptor; assay: Antagonist activity at human Gal4-fused ER-alpha expressed in HEK293 cells assessed as inhibition of 17beta-estradiol-induced effect by luciferase reporter gene assay; summary of the method: as §5
[12] = molecular target: T3, Estrogen receptor beta; assay: Antagonist activity at human Gal4-fused ER-beta expressed in HEK293 cells assessed as inhibition of 17beta-estradiol-induced effect at 1 uM by luciferase reporter gene assay; summary of the method: as §3

| Structure (SMILES) | inhibition [1] [%] | inhibition [2] [%] | Activity [3] | inhibition [4] | Activity [5] | inhibition [6] | further results |
| --- | --- | --- | --- | --- | --- | --- | --- |
| CCC(CC)(c1ccc(OS(N)(=O)=O)c(C)c1)c1ccc(OS(N)(=O)=O)c(C)c1 | < 10 | 25.4 | inactive | 36.7% | inactive | 49.3% |  |
| CC[Si](CC)(c1ccc(OS(N)(=O)=O)c(C)c1)c1ccc(OS(N)(=O)=O)c(C)c1 | 22.6 | 82.6 | inactive | 94.8% | inactive | 47.2% | IC50 [7]: 170 nM |
| CCCCC(CCCC)(c1ccc(O)c(C)c1)c1ccc(O)c(C)c1 |  |  |  |  |  |  | EC50 [8]: Not Active; EC50 [9]: Not Active |
| C[Si](C)(c1ccc(O)cc1)c1ccc(O)cc1 | < 10 | < 10 | 25.3% | 50.9% |  |  | IC50 ([10]; hek293): Not Active |
| CC[Si](CC)(c1ccc(OS(N)(=O)=O)cc1)c1ccc(OS(N)(=O)=O)cc1 | 62 | 96.4 | inactive | 100% | 1.1% | 62.8% |  |
| CCC[Si](CCC)(c1ccc(OS(N)(=O)=O)c(C)c1)c1ccc(OS(N)(=O)=O)c(C)c1 | < 10 | 18.7 |  | 87.1% |  | 18% |  |
| CCC(CC)(c1ccc(O)c(C)c1)c1ccc(O)c(C)c1 |  |  |  |  |  |  | IC50 [11]: 3.53 nM; EC50 [8]: Not Active; EC50 [9]: Not Active |
| CCC[Si](CCC)(c1ccc(O)c(C)c1)c1ccc(O)c(C)c1 |  |  | 5.6% |  | 4.9% |  | IC50 [11]: 26.2 nM; IC50 ([10]; read-out: IC50): 804 nM |
| Oc1ccc(Sc2ccc(O)cc2)cc1 |  |  | 37.8% |  |  |  | IC50 ([10]; hek293): Not Active |
| CCC(CC)(c1ccc(OS(N)(=O)=O)cc1)c1ccc(OS(N)(=O)=O)cc1 | 11 | 29.9 | inactive | 53.2% | inactive | 49.3% |  |
| CCCC(CCC)(c1ccc(OS(N)(=O)=O)c(C)c1)c1ccc(OS(N)(=O)=O)c(C)c1 | < 10 | 21.1 |  | 54.9% |  | 43.9% |  |
| CCCC[Si](CCCC)(c1ccc(OS(N)(=O)=O)c(C)c1)c1ccc(OS(N)(=O)=O)c(C)c1 | < 10 | 16.4 |  | 16.4% |  | inactive |  |
| NS(=O)(=O)Oc1ccc(Sc2ccc(OS(N)(=O)=O)cc2)cc1 | 57.1 | 89.7 |  |  | 82.8% | inactive | IC50 [7]: 88 nM; EC50 [8]: Active |
| CCCCC(CCCC)(c1ccc(OS(N)(=O)=O)c(C)c1)c1ccc(OS(N)(=O)=O)c(C)c1 | 10.3 | 28 |  | 42.5% |  | inactive |  |
| NS(=O)(=O)Oc1ccc2c3c(c(=O)oc2c1)CCCCC3 |  | 100 |  |  |  |  |  |
| CN(C)S(=O)(=O)Oc1ccc([Si](C)(C)c2ccc(OS(=O)(=O)N(C)C)cc2)cc1 | < 10 | < 10 |  |  |  |  |  |
| CC(C)(c1ccc(O)cc1)c1ccc(O)cc1 [BISPHENOL A] |  |  | 28.7% | 36.1% |  |  | IC50 ([10]; hek293): Not Active |
| Oc1ccc(Cc2ccc(O)cc2)cc1 |  |  |  | 22.6% |  |  | IC50 ([10]; hek293): Not Active |
| CC[Si](CC)(c1ccc(O)c(C)c1)c1ccc(O)c(C)c1 |  |  |  |  |  | 53.5% | IC50 [11]: 29.7 nM |
| CCC(CC)(c1ccc(O)cc1)c1ccc(O)cc1 |  |  |  |  | 9.3% |  | IC50 [11]: 118 nM; EC50 [8]: Not Active |
| C[Si](C)(c1ccc(OS(N)(=O)=O)cc1)c1ccc(OS(N)(=O)=O)cc1 | 35.8 | 81.9 | 10.8% | inactive | 16.7% | inactive |  |
| CC[Si](CC)(c1ccc(O)cc1)c1ccc(O)cc1 |  |  | 7.1% |  | 11.9% |  | IC50 [11]: 115 nM; inhibition [12]: 53% |
| C[Si](C)(c1ccc(O)cc1)c1ccc(OS(N)(=O)=O)cc1 | 25.2 | 76.4 |  |  |  |  |  |
| CCCC(CCC)(c1ccc(O)c(C)c1)c1ccc(O)c(C)c1 |  |  |  |  | 6.1% |  | EC50 [8]: Not Active |
| CC(C)(c1ccc(OS(N)(=O)=O)cc1)c1ccc(OS(N)(=O)=O)cc1 | < 10 | < 10 | 9.5% | 6.63% | inactive | 7.79% |  |
| NS(=O)(=O)Oc1ccc(Cc2ccc(OS(N)(=O)=O)cc2)cc1 | < 10 | 50.1 |  |  |  | 2.25% | IC50 [7]: 1020 nM; EC50 [8]: Active |
